The target in assay [1] is T1, SphK2 (Homo sapiens, UniProt Q9NRA0).
T1 sequence (Q9NRA0 1-654): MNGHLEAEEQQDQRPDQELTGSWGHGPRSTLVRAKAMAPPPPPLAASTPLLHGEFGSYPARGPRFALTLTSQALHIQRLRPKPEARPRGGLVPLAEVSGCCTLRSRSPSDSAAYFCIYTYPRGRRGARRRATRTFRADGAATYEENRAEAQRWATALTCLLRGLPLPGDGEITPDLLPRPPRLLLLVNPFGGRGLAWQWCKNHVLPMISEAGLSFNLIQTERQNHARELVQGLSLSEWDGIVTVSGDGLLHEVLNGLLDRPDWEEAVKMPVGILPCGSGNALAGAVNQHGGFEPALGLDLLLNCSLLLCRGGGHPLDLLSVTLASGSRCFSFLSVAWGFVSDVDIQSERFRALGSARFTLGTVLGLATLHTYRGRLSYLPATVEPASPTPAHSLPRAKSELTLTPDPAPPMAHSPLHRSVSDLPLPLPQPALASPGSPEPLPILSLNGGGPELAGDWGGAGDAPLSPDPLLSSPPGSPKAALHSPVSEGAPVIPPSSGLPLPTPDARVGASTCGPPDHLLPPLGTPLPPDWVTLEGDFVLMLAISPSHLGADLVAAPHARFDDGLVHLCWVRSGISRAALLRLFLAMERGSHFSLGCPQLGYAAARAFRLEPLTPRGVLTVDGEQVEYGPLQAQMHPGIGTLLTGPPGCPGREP
Nature of the assay: SphK2 inhibition, fluorometric assay with NBD-sphingosine as substrate. The class given is biochemical. Particulars: read-out: IC50 for SphK2; 100 nM recombinant SphK2, NBD-sphingosine, 37 °C. An outline of the steps:
(§1)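 Recombinant SphK1 or SphK2 at 100 nM in 30 mM Tris-HCl pH 7.4 with 150 mM NaCl, 10% glycerol, 0.05% Triton X-100 and 1% DMSO. Test compounds were dissolved in DMSO and screened at 650 μM; actives were then tested at several concentrations to derive IC50. NBD-sphingosine-1-phosphate formation was read by fluorescence (ex 550 nm, em 584 nm) at 37 °C.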

A further assay has as its target SphK1 (Homo sapiens, UniProt Q9NYA1). In words: SphK1 inhibition, fluorometric assay with NBD-sphingosine as substrate. The class given is biochemical. In a few lines:
as §1

The target in assay [2] is T1, SphK2. Particulars: read-out: inhibitory effect reported for K145 on SphK2; cited from earlier work.

pIC50: −log10 of the molar value. Like-named read-outs stand apart in the source and are kept apart here.

Sequence of SphK1 (Q9NYA1 whole entry): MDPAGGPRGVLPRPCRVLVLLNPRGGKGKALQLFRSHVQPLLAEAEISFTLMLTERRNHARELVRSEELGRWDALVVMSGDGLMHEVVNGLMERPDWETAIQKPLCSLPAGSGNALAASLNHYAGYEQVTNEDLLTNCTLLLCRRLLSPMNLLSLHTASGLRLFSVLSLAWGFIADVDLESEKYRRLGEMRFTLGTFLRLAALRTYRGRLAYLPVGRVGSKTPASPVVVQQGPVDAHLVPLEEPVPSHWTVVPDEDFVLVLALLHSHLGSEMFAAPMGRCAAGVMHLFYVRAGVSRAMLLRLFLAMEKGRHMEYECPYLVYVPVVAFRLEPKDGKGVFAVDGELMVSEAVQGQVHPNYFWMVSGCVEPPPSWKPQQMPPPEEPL

Consider “3-((4-(4-chlorophenyl)pyrimidin-2-yl)-1-yl)oxymethyl) quinolin-2(1H)-ones [compound 9]”, for which, at SphK2 [1], the pIC50 was 4.74.
`Oc1ccc(Nc2nccc(-c3ccc(Cl)cc3)n2)cc1` [4a, 4-((4-(4-chlorophenyl)pyrimidin-2-yl)amino)phenol] gave a pIC50 against SphK1 of 4.36.
The same measure, in the same setting: under `COc1ccc2[nH]c(=O)c(/C=C/C(=O)c3ccc(Nc4nccc(-c5ccc(Cl)cc5)n4)cc3)cc2c1` [11a, (E)-3-(3-(4-((4-(4-chlorophenyl)pyrimidin-2-yl)amino)phenyl)-3-oxoprop-1-en-1-yl)-6-methoxyquinolin-2(1H)-one] stands 4.55.
As to `COc1ccc2[nH]c(=O)c(/C=C/C(=O)c3ccc(Nc4nccc(-c5ccc6ccccc6c5)n4)cc3)cc2c1` [11b, (E)-6-methoxy-3-(3-(4-((4-(naphthalen-2-yl)pyrimidin-2-yl)amino)phenyl)-3-oxoprop-1-en-1-yl)quinolin-2(1H)-one], the “selectivity SphK1 versus SphK2” value at SphK1 (in words) is “selective inhibitory effect on SphK1”.
For the compound `COc1cc2cc(CNc3ccc(Nc4nccc(-c5ccc(Cl)cc5)n4)cc3)c(=O)[nH]c2cc1OC` [16a, 3-(((4-((4-(4-chlorophenyl)pyrimidin-2-yl)amino)phenyl)amino)methyl)-6,7-dimethoxyquinolin-2(1H)-one], on SphK1, the pIC50 was 4.23.
Compound `COc1cc2cc(CNc3ccc(Nc4nccc(-c5ccc6ccccc6c5)n4)cc3)c(=O)[nH]c2cc1OC` [16b, 6,7-dimethoxy-3-(((4-((4-(naphthalen-2-yl)pyrimidin-2-yl)amino)phenyl)amino)methyl)quinolin −2(1H)-one] showed a pIC50 at SphK1 of 4.73.
Still for that read-out and setting: for `O=c1[nH]c2cc(O)c(O)cc2cc1CNc1ccc(Nc2nccc(-c3ccc4ccccc4c3)n2)cc1` [19b, 6,7-dihydroxy-3-(((4-((4-(naphthalene-2-yl)pyrimidin-2-yl)amino)phenyl)amino)methyl)quinolin-2(1H)-one] the value was 4.80.
Consider `CCCCOc1ccc(CCC=C2SC(=O)N(CCN)C2=O)cc1` [K145, 3-(2-amino-ethyl)-5-[3-(4-butoxyl-phenyl)-propylidene]-thiazolidine-2,4-dione], for which, at SphK2 [2], the pIC50 was 5.37.

Source of the values: paper PMC6954317 (Bioorganic chemistry, 2019).
